Shown are actives, neighbours in structure and some others; about 3.1% of the full set was active somewhere.
UHRF1 MBD2 ctr: UHRF1 methyl-DNA binding inhibition; Q96T88; UHRF1 binding to methylated oligo, TR-FRET; inhibition, % at 4.4 µM; 370,000 tested, 0.75% active;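 note: UHRF1 SRA domain binding a hemimethylated CpG hairpin DNA probe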
CSN deneddyl inh: CSN deneddylation inhibition | Purified CSN, SCF-Nedd8-OG deneddylation, fluorescence polarization | Q92905 | inhibition, % at 12.5 µM | 360,000 tested, 0.38% active;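 active = pattern-corrected inhibition above about 35%, with an unprinted fluorescence ratio check between 0.5 and 1.5, limit read from the data, passing the limit was not always enough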
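Material: purified human Csn5 enzyme expressed in HEK293T cells / Medium: Tris buffer pH 7.5, NaCl, DTT, Tween-20, trehalose, ovalbumin / Compound dosing: 12.5 µM single point / Schedule: 90 min incubation of compound, enzyme and substrate at room temperature / Signal: fluorescence polarization of the substrate / Control set: no-enzyme wells high, enzyme-with-substrate wells low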
LEDGF integ inh: blocks HIV-1 LEDGF/p75-dependent DNA integration | TR-FRET IN-LEDGF/p75 DNA integration, Eu/Cy5 | inhibition, % at 3.7 µM | 370,000 tested, 0.64% active | AID 743269;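 active = inhibition above the screen-wide mean plus 3 SD, cut at about 13% in these data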;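 note: signal is the Cy5 over europium emission ratio at 671 and 618 nm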
ATG4B inhibitor: blocks human ATG4B protease cleavage of LC3 substrate | Q9Y4P1 | ATG4B cleavage of LC3-PLA2, NBD-HPC fluorescence, 1 h | inhibition, % at 8.33 µM | 340,000 tested, 0.51% active | AID 504462; in the data active = inhibition above about 40%
MBD2 DNA inh: inhibitors of human MBD2 binding to methylated oligonucleotide; TR-FRET; Q9UBB5; inhibition, % at 4.4 µM; 370,000 tested, 0.31% active; in the data active = inhibition above about 13%
rCAG binder: molecules binding r(CAG) RNA repeats. r(CAG) RNA repeat, TO-PRO-1 dye displacement fluorescence. inhibition, % at 3 µM. 370,000 tested, 1.3% active;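 active = inhibition above the plate cutoff, the mean of all test compounds on that plate plus 3 SD, cut at about 35% in these data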;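 note: higher means more dye released from RNA so lower well fluorescence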
UHRF1 ctr MBD2: UHRF1 methyl-oligo binding inhibition as MBD2 counter-screen | UHRF1 binding to methylated oligonucleotide, TR-FRET | shares compounds with MBD2 DNA inh | inhibition, % at 4.4 µM | 1,000 tested, 25% active;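 note: UHRF1 SRA domain binding a labeled hemimethylated CpG hairpin DNA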
MBD2 DBD conf: confirmation of human MBD2-DBD methylated oligonucleotide binding inhibitors | shares compounds with MBD2 DNA inh | TR-FRET MBD2-DBD binding to methylated oligonucleotide | inhibition, % at 4.4 µM | 1,000 tested, 26% active | AID 720531; in the data active = inhibition above about 14%
Numbers stand for hits; – = inactive; · = no result shown. Cut-off read from the data, not from the text of the source, unless noted: active = inhibition above about 21%; inactive = the rest.

SMILES	UHRF1 MBD2 ctr	CSN deneddyl inh	LEDGF integ inh	ATG4B inhibitor	MBD2 DNA inh	rCAG binder	UHRF1 ctr MBD2	MBD2 DBD conf
CC1CCCCC1NC(=O)CSc1nncs1 (stereo unspecified)	–	–	–	–	14	–	–	–
Cc1cc2cc(C(c3nnnn3CC3CCCO3)N3CCCc4ccccc43)c(=O)[nH]c2cc1C (stereo unspecified)	–	–	–	–	–	–	·	·
Nn1c(-c2ccc(O)cc2)nnc1-c1ccc(O)cc1	–	–	–	–	23	–	–	–
CCCC(=O)Nc1nc2ccc(OC)cc2s1	–	–	–	–	–	–	·	·
O=C(COC(=O)c1ccc(O)cc1O)NC1CCCCCC1	–	–	–	–	20	–	–	–
CCOC(=O)C1=C(CSc2nc(CC)c(C)cc2C#N)OC(N)=C(C#N)C1c1ccc(OC)cc1 (stereo unspecified)	–	–	–	–	–	–	·	·
O=C(N/N=C/C=C/c1ccccc1)c1cc(C2CC2)[nH]n1	–	–	–	–	21	–	–	–
Cn1c(CC(=O)Nc2ccccc2)n[nH]c1=S	–	–	–	–	–	–	·	·
CCOc1ccc(CCN2C(=O)C(=O)N([C@@H](CC(C)C)CN3CCC[C@H]3CN3C(=O)C(=O)NC[C@@H]3CC(C)C)C[C@@H]2Cc2ccc(O)cc2)cc1	22	–	–	·	16	–	–	–
Cc1cccc2cc(C(c3nnnn3CC3CCCO3)N3CCCc4ccccc43)c(=O)[nH]c12 (stereo unspecified)	–	–	–	–	18	–	–	–
CCCCCC(=O)Nc1cc(S(=O)(=O)O)cc2cc(S(=O)(=O)O)cc(O)c12	99.5	–	90.7	43.0	97.1	43.4	102.9	113.2
CCc1nnc(NS(=O)(=O)c2ccc(NC(=O)c3ccccc3O)cc2)s1	–	–	–	–	–	–	·	·
O=C(Cn1c(=O)c2cccn2c2cccnc21)NCCCN1CCN(c2ccccc2)CC1	–	·	–	·	–	·	·	·
COc1ccc(S(=O)(=O)N2CCN(C(=O)c3cc4c(s3)CCC4)CC2)cc1	46	–	–	–	22	–	46	43
CCOC(=O)c1cc(-c2ccc(N3CCOCC3)cc2)nn1-c1ccccc1C(=O)O	–	–	–	–	23	–	27	27
COC(=O)[C@H](CC(C)C)N(Cc1cn(Cc2ccc(C)cc2)nn1)S(=O)(=O)c1ccccc1Br	–	·	–	·	18	–	–	–
CCOc1ccc(S(=O)(=O)n2c(C)nc3ccccc32)cc1	–	–	–	–	–	–	·	·
O=C(CCc1ccccc1)N[C@H]1[C@@H](OC(=O)c2cccnc2)CCC[C@]12C(=O)N(Cc1ccccc1)c1ccccc12	–	·	–	·	17.1	–	–	–
COc1ccc(-n2c(SCC(=O)N3CCCCC3C)nnc2-c2ccncc2)cc1 (stereo unspecified)	–	·	–	·	–	–	·	·
Cc1ccc(C(=O)O)cc1NS(=O)(=O)c1ccc2ccccc2c1	–	–	–	–	–	–	·	·
O=S(=O)(c1cccc2cccnc12)N1CCC(c2cn3ccccc3n2)CC1	–	·	–	·	–	–	·	·
Cc1ccc(-n2nc3c(N4CCC(C(=O)N5CCN(C)CC5)CC4)nnc(C)c3c2C)cc1	–	–	–	–	–	–	·	·
CCN(C(=O)COC(=O)/C=C/c1cccc(Br)c1)C1CCS(=O)(=O)C1 (stereo unspecified)	28	–	–	–	16	–	–	–
CCOc1ccc(CCNC(=O)c2cc3sccc3n2CC)cc1OC	–	·	–	·	–	–	·	·
COc1ccc(CC(=O)N2CCN(c3cccc(C)c3C)CC2)cc1	–	–	–	–	16	–	–	–
O=C(COc1cccc(Cl)c1)NNC(=S)Nc1ccccc1	–	–	–	–	–	–	·	·
